The test system of assay [1] is Enterococcus faecium. Put plainly: Antibacterial activity against glycopeptide resistant Enterococcus faecium 569 strain. It counts as functional. The method, boiled down: (§1)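 MIC by broth microdilution in Mueller Hinton broth following NCCLS procedures. Compounds were dissolved in 10% DMSO in water, then diluted in broth. Final DMSO was 1.28% at 128 µg/mL antibiotic down to 0.0013% at 0.13 µg/mL. Repeat determinations were usually identical and always within 2-fold.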

Assay [2] deals with Enterococcus faecium. In words: Antibacterial activity against glycopeptide susceptible Enterococcus faecium 568 strain. It counts as functional. The method, boiled down: (§2)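 MIC by broth microdilution in Mueller Hinton broth following NCCLS procedures. Compounds dissolved in 10% DMSO in water, then diluted in broth; test range 128 to 0.13 µg/mL, final DMSO 1.28% to 0.0013% accordingly. Repeat determinations usually identical and always within 2-fold. Strain 533 is a clinical isolate; strain 602 is a clinical S. haemoliticus isolate.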

The subject of assay [3] is Enterococcus faecalis. Put plainly: Antibacterial activity against glycopeptide resistant Enterococcus faecalis 560 strain. Type of assay: functional. In short, it runs like this: as §1
Assay [4] deals with Enterococcus faecalis. In words: Antibacterial activity against glycopeptide susceptible Enterococcus faecalis 559 strain. Type of assay: functional. In short, it runs like this:
as §2

Assay [5] has as its system Staphylococcus aureus. In words: Antibacterial activity against glycopeptide intermediate resistant Staphylococcus aureus 3797 strain. It counts as functional. In short, it runs like this:
as §1

In assay [6] the test system is Staphylococcus aureus. Put plainly: Antibacterial activity against glycopeptide intermediate resistant Staphylococcus aureus 3798 strain. It counts as functional. In short, it runs like this: as §1
The test system of assay [7] is Staphylococcus epidermidis. Put plainly: Antibacterial activity against Staphylococcus epidermis 533 strain. Type of assay: functional.
Assay [8] concerns Staphylococcus haemolyticus. In words: Antibacterial activity against Staphylococcus haemolyticus 602 strain.

≈ marks a conversion by molar mass, not a printed value.

For orientation: MIC means the least concentration at which growth counts as inhibited. Read a low MIC as a more susceptible organism. Regarding `N[C@H]1C(=O)N[C@@H]2Cc3ccc(c(Cl)c3)Oc3cc4cc(c3O)Oc3ccc(cc3Cl)[C@@H](O)[C@@H]3NC(=O)[C@H](NC(=O)[C@@H]4NC(=O)[C@@H](NC2=O)c2cc(O)cc(c2)Oc2cc1ccc2O)c1ccc(O)c(c1)-c1c(O)cc(O)cc1[C@@H](C(=O)NCc1ccc(-c2ccc(Cl)cc2)cc1)NC3=O`, the MIC came to 4 µg/mL (≈ 2.86 µM) in assay [1]; 0.25 µg/mL (≈ 0.179 µM) in assay [2]; 8 µg/mL (≈ 5.72 µM) in assay [3]; 0.25 µg/mL (≈ 0.179 µM) in assay [4]; 1 µg/mL (≈ 0.715 µM) in assay [5]; 1 µg/mL (≈ 0.715 µM) in assay [6]. Also, the minimal inhibitory concentration (MIC) in assay [7] and in assay [8] was 0.13 µg/mL (≈ 0.0929 µM) throughout.
As for `NC(=O)C[C@@H]1NC(=O)[C@H](N)[C@H](O)c2ccc(c(Cl)c2)Oc2cc3cc(c2O)Oc2ccc(cc2)[C@@H](O)[C@@H]2NC(=O)[C@H](NC(=O)[C@@H]3NC1=O)c1ccc(O)c(c1)-c1c(O)cc(O)cc1[C@@H](C(=O)NCc1ccc(-c3ccc(Cl)cc3)cc1)NC2=O`, the MIC in assay [1] came out at 64 µg/mL (≈ 54.1 µM); in assay [2], 32 µg/mL (≈ 27.1 µM); in assay [3], 64 µg/mL (≈ 54.1 µM); in assay [4], 64 µg/mL (≈ 54.1 µM); in assay [5] it was 64 µg/mL (≈ 54.1 µM); in assay [6], 64 µg/mL (≈ 54.1 µM). Moreover, the results for the MIC in assay [7] and in assay [8] were 32 µg/mL (≈ 27.1 µM) and 64 µg/mL (≈ 54.1 µM), respectively.
As for `CN[C@H](CC(C)C)C(=O)N[C@H]1C(=O)N[C@@H](CC(N)=O)C(=O)N[C@H]2C(=O)N[C@H]3C(=O)N[C@H](C(=O)N[C@H](C(=O)O)c4cc(O)cc(O)c4-c4cc3ccc4O)[C@H](O)c3ccc(cc3)Oc3cc2cc(c3O)Oc2ccc(cc2Cl)[C@H]1O` [EREMOMYCIN AGLYCON], the MIC in assay [1] was above 128 µg/mL; in assay [2] it was 32 µg/mL (≈ 28.8 µM); in assay [3], above 128 µg/mL; in assay [4], 16 µg/mL (≈ 14.4 µM); in assay [5] it was above 64 µg/mL; in assay [6] it was above 64 µg/mL. The figures for the MIC in assay [7] and in assay [8] were 32 µg/mL (≈ 28.8 µM) and 16 µg/mL (≈ 14.4 µM), respectively.
Turning to `CN[C@H](CC(C)C)C(=O)N[C@H]1C(=O)N[C@@H](CC(N)=O)C(=O)N[C@H]2C(=O)N[C@H]3C(=O)N[C@H](C(=O)N[C@H](C(=O)O)c4cc(O)cc(O)c4-c4cc3ccc4O)[C@H](O[C@@H]3C[C@@](C)(N)[C@H](O)[C@@H](C)O3)c3ccc(cc3)Oc3cc2cc(c3O[C@H]2O[C@@H](CO)[C@H](O)[C@@H](O)[C@@H]2O[C@H]2C[C@](C)(N)[C@@H](O)[C@H](C)O2)Oc2ccc(cc2Cl)[C@H]1O` [EREMOMYCIN], the MIC in assay [1] is above 128 µg/mL; in assay [2] it was 0.25 µg/mL (≈ 0.16 µM); in assay [3] it was above 128 µg/mL; in assay [4], 0.25 µg/mL (≈ 0.16 µM); in assay [5] it was 8 µg/mL (≈ 5.13 µM); in assay [6] it was 8 µg/mL (≈ 5.13 µM). Moreover, the minimum inhibitory concentration (MIC) in assay [7] and in assay [8] was 0.25 µg/mL (≈ 0.16 µM) in each case.
Turning to `N[C@H]1C(=O)N[C@@H]2Cc3ccc(c(Cl)c3)Oc3cc4cc(c3O)Oc3ccc(cc3Cl)[C@@H](O)[C@@H]3NC(=O)[C@H](NC(=O)[C@@H]4NC(=O)[C@@H](NC2=O)c2cc(O)cc(c2)Oc2cc1ccc2O)c1ccc(O)c(c1)-c1c(O)cc(O)cc1[C@@H](C(=O)O)NC3=O` [TEICOPLANIN AGLYCON], the minimum inhibitory concentration (MIC) in assay [1] is above 128 µg/mL; in assay [2] it was 0.13 µg/mL (≈ 0.108 µM); in assay [3], above 128 µg/mL; in assay [4], 0.13 µg/mL (≈ 0.108 µM); in assay [5], 1 µg/mL (≈ 0.834 µM); in assay [6], 1 µg/mL (≈ 0.834 µM). Further, the minimal inhibitory concentration (MIC) in assay [7] and in assay [8] was 0.25 µg/mL (≈ 0.209 µM) in each case.

The values are drawn from ChEMBL document CHEMBL1136741, “Role of the glycopeptide framework in the antibacterial activity of hydrophobic derivatives of glycopeptide antibiotics” (2003).
